Measurements: ChEMBL document CHEMBL4376856, “Discovery of N-(4-Aminobutyl)-N'-(2-methoxyethyl)guanidine as the First Selective, Nonamino Acid, Catalytic Site Inhibitor of Human Dimethylarginine Dimethylaminohydrolase-1 (hDDAH-1)” (J Med Chem, 2020)

Assays:
[1] = target: T1, N(G),N(G)-dimethylarginine dimethylaminohydrolase 1 (Homo sapiens, UniProt O94760); test: Inhibition of 6xHis-tagged recombinant human DDAH1 expressed in Escherichia coli BL21 cells using NMMA as substrate measured after 30 mins by colder reagent based microplate reader assay
Method in brief: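 Ki against hDDAH-1, given as the mean ± SD of at least two independent experiments.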

[2] = target: T2, Nitric oxide synthase 3 (Homo sapiens) (UniProt P29474); test: Inhibition of endothelial NOS (unknown origin) assessed as formation of methemoglobin from oxyhemoglobin at 1 mM using L-arginine as substrate in presence of oxyhemoglobin and NADPH by UV-vis spectrophotometry relative to control
T2 sequence (whole entry): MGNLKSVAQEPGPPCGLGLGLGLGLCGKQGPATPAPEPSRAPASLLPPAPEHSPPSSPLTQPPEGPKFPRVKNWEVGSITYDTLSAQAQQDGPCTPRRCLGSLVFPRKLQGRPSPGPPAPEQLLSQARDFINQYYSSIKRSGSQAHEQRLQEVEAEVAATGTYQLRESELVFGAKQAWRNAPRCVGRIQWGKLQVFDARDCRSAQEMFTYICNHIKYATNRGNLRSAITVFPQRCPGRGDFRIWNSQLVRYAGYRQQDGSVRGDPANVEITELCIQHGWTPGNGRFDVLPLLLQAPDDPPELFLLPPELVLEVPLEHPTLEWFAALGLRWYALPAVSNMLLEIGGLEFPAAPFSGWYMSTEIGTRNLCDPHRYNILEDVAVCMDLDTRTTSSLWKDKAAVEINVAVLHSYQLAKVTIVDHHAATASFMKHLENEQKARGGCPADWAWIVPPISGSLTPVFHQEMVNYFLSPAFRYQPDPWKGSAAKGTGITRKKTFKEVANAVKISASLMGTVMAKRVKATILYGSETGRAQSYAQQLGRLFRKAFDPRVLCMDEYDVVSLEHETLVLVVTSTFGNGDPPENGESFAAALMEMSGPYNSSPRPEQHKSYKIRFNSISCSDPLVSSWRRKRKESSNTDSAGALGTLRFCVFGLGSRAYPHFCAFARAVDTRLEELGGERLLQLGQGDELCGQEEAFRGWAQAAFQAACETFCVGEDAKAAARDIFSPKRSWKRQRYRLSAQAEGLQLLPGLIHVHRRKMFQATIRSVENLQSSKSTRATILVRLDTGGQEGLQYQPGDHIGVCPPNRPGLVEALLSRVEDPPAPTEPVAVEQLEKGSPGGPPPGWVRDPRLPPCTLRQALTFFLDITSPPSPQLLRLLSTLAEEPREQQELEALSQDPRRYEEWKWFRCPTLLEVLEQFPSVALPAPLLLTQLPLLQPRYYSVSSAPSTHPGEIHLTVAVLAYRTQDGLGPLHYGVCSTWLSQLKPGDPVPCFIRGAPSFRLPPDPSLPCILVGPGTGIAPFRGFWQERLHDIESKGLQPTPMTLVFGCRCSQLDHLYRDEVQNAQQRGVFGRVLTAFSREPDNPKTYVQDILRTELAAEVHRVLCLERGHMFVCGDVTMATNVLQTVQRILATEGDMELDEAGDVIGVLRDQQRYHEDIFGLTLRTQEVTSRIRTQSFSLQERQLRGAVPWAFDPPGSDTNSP
Method in brief: (§1)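 Each enzyme (arginase, nNOS, eNOS, iNOS) tested with inhibitor at 1 mM; percent inhibition given as the mean ± SD of at least three independent experiments.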

[3] = target: T3, Arginase-1 (Bos taurus) (UniProt Q2KJ64); test: Inhibition of bovine liver arginase at 1 mM using L-arginine as substrate measured after 30 mins by colder reagent based microplate reader assay relative to control; method in brief: as §1
T3 sequence (whole entry): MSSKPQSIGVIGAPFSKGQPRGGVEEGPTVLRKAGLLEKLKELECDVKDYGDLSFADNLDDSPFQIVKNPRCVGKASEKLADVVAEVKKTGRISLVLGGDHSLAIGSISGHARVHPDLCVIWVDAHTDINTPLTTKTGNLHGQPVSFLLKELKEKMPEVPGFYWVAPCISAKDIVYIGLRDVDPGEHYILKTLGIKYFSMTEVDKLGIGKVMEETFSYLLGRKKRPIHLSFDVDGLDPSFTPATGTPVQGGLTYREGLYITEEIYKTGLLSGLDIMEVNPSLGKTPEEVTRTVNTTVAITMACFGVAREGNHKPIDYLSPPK

[4] = target: Nitric oxide synthase, inducible (Homo sapiens) (UniProt P35228); test: Inhibition of iNOS (unknown origin) assessed as formation of methemoglobin from oxyhemoglobin at 1 mM using L-arginine as substrate in presence of oxyhemoglobin and NADPH by UV-vis spectrophotometry relative to control; method in brief: as §1
[5] = target: Nitric oxide synthase 1 (Homo sapiens) (UniProt P29475); test: Inhibition of neuronal NOS (unknown origin) assessed as formation of methemoglobin from oxyhemoglobin at 1 mM using L-arginine as substrate in presence of oxyhemoglobin and NADPH by UV-vis spectrophotometry relative to control; method in brief: as §1
[6] = target: T1, N(G),N(G)-dimethylarginine dimethylaminohydrolase 1; test: Inhibition of 6xHis-tagged recombinant human DDAH1 expressed in Escherichia coli BL21 cells at 1 mM using NMMA as substrate measured after 30 mins by colder reagent based microplate reader assay
[7] = system: HEK-293T; test: Cytotoxicity against human HEK293T cells assessed as effect on cell viability by measuring ATP content at 0.1 to 1000 uM incubated for overnight by CellTiter-Glo luminescent analysis; format: cell-based
[8] = system: HEK-293T; test: Cytotoxicity against human HEK293T cells assessed as effect on cell number at 0.1 to 1000 uM incubated for overnight by DAPI staining based analysis
[9] = Prodrug conversion in porcine liver mitochondria assessed as N-(4-Aminobutyl)-N'-(2-methoxyethyl)guanidine formation at 3 mM and pH 6 preincubated for 3 mins followed by NADH addition measured after 20 mins under aerobic conditions by RP-HPLC analysis; format: ADME, Sus scrofa; details: pig, pH 6, 20 min, 3000 µM
Method in brief: (§2)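 Prodrug incubated with porcine liver subcellular fractions (homogenate, mitochondria, outer mitochondrial membrane vesicles). The formed guanidine was quantified by HPLC after precolumn o-phthalaldehyde derivatization. Data are means ± SD of biological triplicates.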

[10] = Prodrug conversion in porcine liver mitochondrial membrane vesicles assessed as N-(4-Aminobutyl)-N'-(2-methoxyethyl)guanidine formation at 3 mM and pH 6 preincubated for 3 mins followed by NADH addition measured after 20 mins under aerobic conditions by RP-HPLC analysis; format: ADME, cell membranes, Sus scrofa, Mitochondrial membrane vesicle; details: pig, pH 6, 20 min, 3000 µM; method in brief: as §2
[11] = Chemical stability of compound at 250 uM in phosphate buffer at pH 2 to 9 and 37 degree C after 24 hrs by RP-HPLC analysis; format: physicochemical; details: pH 2, 24 h
[12] = target: T4, Mitochondrial amidoxime reducing component 2 (Homo sapiens, UniProt Q969Z3); test: Substrate activity at human recombinant mARC2 expressed in Escherichia coli assessed as enzyme-mediated N-(4-Aminobutyl)-N'-(2-methoxyethyl)guanidine formation at 3 mM and pH 6 preincubated for 3 mins followed by NADH addition measured after 20 mins under aerobic conditions by RP-HPLC analysis; format: ADME; details: pH 6, 20 min, 3000 µM
T4 sequence (Q969Z3 whole entry): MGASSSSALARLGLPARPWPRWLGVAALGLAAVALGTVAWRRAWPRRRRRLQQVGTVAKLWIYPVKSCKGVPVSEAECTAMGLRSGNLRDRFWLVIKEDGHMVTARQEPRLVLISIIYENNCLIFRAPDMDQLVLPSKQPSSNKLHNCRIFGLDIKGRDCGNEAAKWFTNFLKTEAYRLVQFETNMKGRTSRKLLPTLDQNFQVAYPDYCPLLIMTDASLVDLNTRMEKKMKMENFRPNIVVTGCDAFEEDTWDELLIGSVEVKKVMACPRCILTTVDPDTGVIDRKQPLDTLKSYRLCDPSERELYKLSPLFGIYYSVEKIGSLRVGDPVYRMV
Method in brief: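 Incubation used the reconstituted, heterologously expressed human mARC-2 N-reductive system. The guanidine product was measured by HPLC after precolumn derivatization with o-phthalaldehyde.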

[13] = Prodrug conversion in porcine liver homogenate assessed as formation of N-(4-Aminobutyl)-N'-(2-methoxyethyl)guanidine formation at 3 mM and pH 6 preincubated for 3 mins followed by NADH addition measured after 20 mins under aerobic conditions by RP-HPLC analysis; format: ADME, tissue-based, Sus scrofa; details: pig, tissue homogenate, pH 6, 20 min, 3000 µM; method in brief: as §2

T1 sequence (O94760 whole entry): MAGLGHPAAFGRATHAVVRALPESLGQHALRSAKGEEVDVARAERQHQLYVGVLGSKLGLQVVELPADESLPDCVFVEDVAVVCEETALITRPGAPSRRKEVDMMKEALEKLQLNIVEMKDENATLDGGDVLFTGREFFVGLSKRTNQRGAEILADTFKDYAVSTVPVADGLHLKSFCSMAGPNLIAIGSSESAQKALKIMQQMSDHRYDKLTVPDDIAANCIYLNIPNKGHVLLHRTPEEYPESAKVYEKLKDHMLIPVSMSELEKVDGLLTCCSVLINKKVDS
Sequence of Nitric oxide synthase 1 (Homo sapiens) (P29475 whole entry): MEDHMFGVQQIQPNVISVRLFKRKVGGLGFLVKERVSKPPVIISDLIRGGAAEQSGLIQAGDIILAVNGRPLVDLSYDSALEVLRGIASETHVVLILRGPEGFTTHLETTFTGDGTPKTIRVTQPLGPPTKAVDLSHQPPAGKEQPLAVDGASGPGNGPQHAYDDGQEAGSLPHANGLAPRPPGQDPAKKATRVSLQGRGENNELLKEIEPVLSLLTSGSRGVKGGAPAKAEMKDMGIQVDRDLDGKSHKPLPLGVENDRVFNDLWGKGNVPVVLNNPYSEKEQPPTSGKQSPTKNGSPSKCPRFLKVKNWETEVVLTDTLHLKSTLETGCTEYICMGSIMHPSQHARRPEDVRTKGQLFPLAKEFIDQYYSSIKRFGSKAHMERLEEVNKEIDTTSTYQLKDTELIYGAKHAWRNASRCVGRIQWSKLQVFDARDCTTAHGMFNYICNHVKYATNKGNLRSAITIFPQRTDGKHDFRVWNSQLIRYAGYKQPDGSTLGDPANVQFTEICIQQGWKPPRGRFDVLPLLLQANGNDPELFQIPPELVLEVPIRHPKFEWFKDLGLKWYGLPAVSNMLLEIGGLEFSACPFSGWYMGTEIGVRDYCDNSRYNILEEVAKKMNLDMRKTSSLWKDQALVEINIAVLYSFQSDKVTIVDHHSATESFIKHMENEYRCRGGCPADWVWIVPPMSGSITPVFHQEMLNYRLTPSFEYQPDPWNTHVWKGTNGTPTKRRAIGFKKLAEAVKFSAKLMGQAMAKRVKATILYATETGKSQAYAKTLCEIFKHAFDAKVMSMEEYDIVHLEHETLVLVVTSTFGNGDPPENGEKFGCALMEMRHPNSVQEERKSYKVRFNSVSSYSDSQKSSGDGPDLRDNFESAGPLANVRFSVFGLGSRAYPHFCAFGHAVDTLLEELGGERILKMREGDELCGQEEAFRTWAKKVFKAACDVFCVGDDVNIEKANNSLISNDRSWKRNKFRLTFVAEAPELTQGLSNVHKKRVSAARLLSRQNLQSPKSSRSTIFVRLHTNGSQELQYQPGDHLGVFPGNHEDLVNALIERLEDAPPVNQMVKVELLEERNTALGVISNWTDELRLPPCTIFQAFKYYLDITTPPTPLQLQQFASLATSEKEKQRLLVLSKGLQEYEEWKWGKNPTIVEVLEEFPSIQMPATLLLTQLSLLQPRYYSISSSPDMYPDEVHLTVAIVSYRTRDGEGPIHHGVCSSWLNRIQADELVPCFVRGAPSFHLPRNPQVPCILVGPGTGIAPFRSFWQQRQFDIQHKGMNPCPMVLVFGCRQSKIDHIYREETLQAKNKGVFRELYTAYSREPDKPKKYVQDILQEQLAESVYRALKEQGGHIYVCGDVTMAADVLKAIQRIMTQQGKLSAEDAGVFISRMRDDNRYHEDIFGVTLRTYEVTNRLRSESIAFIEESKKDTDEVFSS
Sequence of Nitric oxide synthase, inducible (Homo sapiens) (P35228 whole entry): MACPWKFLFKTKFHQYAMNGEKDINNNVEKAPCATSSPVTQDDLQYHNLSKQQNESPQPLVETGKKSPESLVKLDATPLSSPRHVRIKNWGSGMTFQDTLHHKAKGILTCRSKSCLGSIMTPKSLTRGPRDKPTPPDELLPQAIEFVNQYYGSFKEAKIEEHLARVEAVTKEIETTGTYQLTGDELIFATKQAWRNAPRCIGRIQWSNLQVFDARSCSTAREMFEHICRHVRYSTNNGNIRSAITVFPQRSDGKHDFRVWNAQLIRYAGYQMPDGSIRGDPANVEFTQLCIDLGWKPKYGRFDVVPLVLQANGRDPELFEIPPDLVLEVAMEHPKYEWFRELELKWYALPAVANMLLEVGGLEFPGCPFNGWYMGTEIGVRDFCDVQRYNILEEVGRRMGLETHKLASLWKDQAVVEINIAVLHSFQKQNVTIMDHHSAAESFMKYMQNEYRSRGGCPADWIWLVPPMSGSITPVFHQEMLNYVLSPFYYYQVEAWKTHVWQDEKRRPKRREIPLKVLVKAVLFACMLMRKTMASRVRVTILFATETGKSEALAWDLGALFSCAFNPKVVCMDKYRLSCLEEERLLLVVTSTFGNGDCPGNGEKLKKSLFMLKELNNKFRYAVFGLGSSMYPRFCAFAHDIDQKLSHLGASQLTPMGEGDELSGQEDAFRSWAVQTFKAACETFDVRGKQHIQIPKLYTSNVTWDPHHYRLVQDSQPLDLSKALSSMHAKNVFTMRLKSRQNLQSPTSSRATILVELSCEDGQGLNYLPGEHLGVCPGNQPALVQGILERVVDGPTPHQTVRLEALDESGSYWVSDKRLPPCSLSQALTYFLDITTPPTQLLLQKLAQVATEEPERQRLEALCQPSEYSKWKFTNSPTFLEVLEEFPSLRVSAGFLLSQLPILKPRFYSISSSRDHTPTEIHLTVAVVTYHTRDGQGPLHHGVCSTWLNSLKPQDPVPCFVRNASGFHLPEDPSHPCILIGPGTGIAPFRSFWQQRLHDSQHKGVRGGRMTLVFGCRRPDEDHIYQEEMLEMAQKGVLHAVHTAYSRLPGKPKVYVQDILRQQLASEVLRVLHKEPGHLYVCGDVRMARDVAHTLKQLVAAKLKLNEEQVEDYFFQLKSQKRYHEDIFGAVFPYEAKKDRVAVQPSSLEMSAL

Ki [1] | inhibition [2] | inhibition [3] | inhibition [4] | inhibition [5] | Structure (SMILES) | further results
1.3 µM |  |  |  |  | N=C(CCl)NCCC[C@H](N)C(=O)O | 
2810 µM | 0% | 15% | 21% | 0% | CCCCCNC(=N)NCCOC | 
156 µM | 29% | 20% | 26% | 35% | COCCCC(=N)NCCC[C@H](N)C(=O)O | 
2760 µM | 19% | 20% | 4% | 0% | COCCNC(=N)NCCC(C)C | 
768 µM | 56% | 6% | 100% | 99% | C=CCC(=N)NCCCCN | 
 | 13% | 11% | 0% | 0% | COCCNC(=N)NCCCCN | Activity [7]: Non-Toxic; Activity [8]: Non-Toxic
 |  | 70% |  |  | C=CCCNC(=N)NCCC[C@H](N)C(=O)O | 

The remaining lines, values behind:

Structure (SMILES) | Ki [1] | inhibition [2] | inhibition [3] | inhibition [4] | inhibition [5] | further results
COCC(=N)NCCC[C@H](N)C(=O)O | 73 µM | 89% | 22% | 75% | 93% | 
COCC(=N)NCCCCN | 983 µM | 44% | 21% | 42% | 78% | 
COCCC(=N)NCCCCN | 1450 µM | 28% | 22% | 16% | 19% | 
COCCC(=N)NCCC[C@H](N)C(=O)O | 9 µM | 54% | 43% | 50% | 65% | 
COCCNC(=N)NCCC[C@H](N)C(=O)NS(C)(=O)=O | 1 µM |  |  |  |  | 
C=CCCNC(=N)NCCCCN | 59 µM | 35% | 0% | 23% | 5% | 
COCCCC(=N)NCC[C@H](N)C(=O)O |  | < 20% | < 20% | < 20% | < 20% | inhibition [6]: < 20%
COCCNC(=N)NCCC[C@H](N)C(=O)O |  |  | 29% | 0% |  | 
COCCCC(=N)NCCCCN |  | 36% | 14% | 15% | 7% | inhibition [6]: < 20%
C=CCC(=N)NCCC[C@H](N)C(=O)O |  |  | 76% |  |  | 
COCCN/C(=N/O)NCCCCN |  |  |  |  |  | Activity [7]: Non-Toxic; Drug metabolism [9]: Metabolite_Detected; Activity [8]: Non-Toxic; Drug metabolism [10]: Metabolite_Detected; Stability [11]: Stable; Activity [12]: Active; Drug metabolism [13]: Metabolite_Detected
COCCNC(=N)NCCCCC(=O)O | 489 µM | 13% | 35% | 2% | 5% | 
